From PMC7983942 (Clinical Pharmacology and Therapeutics, 2020)

Target: T1, OCT1 (Homo sapiens, UniProt O15245)
T1 sequence (O15245 1-554): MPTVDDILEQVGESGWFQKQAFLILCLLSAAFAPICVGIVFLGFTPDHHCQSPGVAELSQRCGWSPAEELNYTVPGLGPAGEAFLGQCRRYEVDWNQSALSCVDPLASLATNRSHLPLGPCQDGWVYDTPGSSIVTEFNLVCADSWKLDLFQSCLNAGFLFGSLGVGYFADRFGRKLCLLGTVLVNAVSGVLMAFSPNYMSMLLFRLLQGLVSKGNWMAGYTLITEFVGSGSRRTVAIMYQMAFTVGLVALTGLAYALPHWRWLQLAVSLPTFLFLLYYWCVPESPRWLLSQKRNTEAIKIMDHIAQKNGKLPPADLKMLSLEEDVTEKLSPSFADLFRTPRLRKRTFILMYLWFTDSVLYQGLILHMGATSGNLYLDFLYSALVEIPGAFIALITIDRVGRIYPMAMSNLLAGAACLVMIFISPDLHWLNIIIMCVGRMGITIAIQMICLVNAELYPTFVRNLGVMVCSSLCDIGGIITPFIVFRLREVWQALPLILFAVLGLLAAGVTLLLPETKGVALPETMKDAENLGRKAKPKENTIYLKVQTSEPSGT
Assay: Uptake into transporter-transfected vs wild-type HEK293 cells
Format: in vitro ADME
Conditions: metformin 20 µM, two to four minutes
Outline: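 Transfected HEK293 lines were OAT2 and OCT1, each run against wild-type cells, seeded on poly-D-lysine plates. Culture was 48 h at 37°C in DMEM with 10% FBS plus 1% gentamycin, 1% sodium pyruvate and 50 µg/mL hygromycin B. Probes were cyclic GMP 0.5 µM (OAT2) and metformin 20 µM (OCT1), over 2–4 min; test compound was 1 µM for 2 min. After four ice-cold washes and methanol lysis, the uptake ratio versus wild-type and the ratio of ratios were derived; n=3 in one experiment.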

SMILES: CN(C)C(=N)N=C(N)N [metformin]
- Uptake ratio (vs. wild‐type HEK293 cells), probe: 15.4 ± 1.06
